Laboratory results: ChEMBL document CHEMBL2202999, “Synthesis of bivalent lactosides and their activity as sensors for differences between lectins in inter- and intrafamily comparisons” (Bioorg Med Chem Lett, 2012)

Assays:
[1] = Inhibition of binding of biotinylated chicken galectin-8N to surface immobilized asialofetuin by solid phase assay; set-up: species or system Gallus gallus
In short: (§1)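 Asialofetuin was adsorbed to microtiter wells at a constant coating amount, and its N-glycans served as ligand. Biotinylated lectin at a lectin-specific concentration was added with inhibitor. IC50 (mM) was normalized to lactose, and potency was expressed relative to free lactose. Assays were run in triplicate across up to five independent series.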

Galectin-3 [2] = biological target: T1, Galectin-3 (Gallus gallus, UniProt A4GTP0); assay: Inhibition of binding of biotinylated truncated chicken galectin-3 to surface immobilized asialofetuin by solid phase assay
T1 sequence (A4GTP0 whole entry): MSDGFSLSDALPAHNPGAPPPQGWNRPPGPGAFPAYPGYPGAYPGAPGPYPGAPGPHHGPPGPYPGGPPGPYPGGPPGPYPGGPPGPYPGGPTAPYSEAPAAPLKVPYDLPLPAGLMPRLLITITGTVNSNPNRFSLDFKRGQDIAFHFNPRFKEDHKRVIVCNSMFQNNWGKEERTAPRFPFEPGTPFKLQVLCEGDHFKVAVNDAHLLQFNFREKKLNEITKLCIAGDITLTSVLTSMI
In short: (§2)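 Asialofetuin was adsorbed to microtiter wells at a constant coating amount, and its N-glycans served as ligand. Biotinylated lectin at a lectin-specific concentration was added with inhibitor. Assays were run in triplicate across up to five independent series.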

Galectin-3 [3] = biological target: T1, Galectin-3; assay: Inhibition of binding of biotinylated chicken galectin-3 to surface immobilized asialofetuin by solid phase assay relative to free lactose; in short: as §1
[4] = Inhibition of binding of biotinylated chicken galectin-1A to surface immobilized asialofetuin by solid phase assay; set-up: species or system Gallus gallus; in short: as §1
[5] = Inhibition of binding of biotinylated chicken galectin-8S to surface immobilized asialofetuin by solid phase assay; set-up: species or system Gallus gallus; in short: as §1
[6] = Inhibition of binding of biotinylated Viscum album agglutinin to surface immobilized asialofetuin by solid phase assay relative to free lactose; in short: as §2
[7] = Inhibition of binding of biotinylated chicken galectin-8L to surface immobilized asialofetuin by solid phase assay; set-up: species or system Gallus gallus; in short: as §1
[8] = Inhibition of binding of biotinylated chicken galectin-8L to surface immobilized asialofetuin by solid phase assay relative to free lactose; set-up: species or system Gallus gallus; in short: as §2
[9] = Inhibition of binding of biotinylated Erythrina crista-galli agglutinin to surface immobilized asialofetuin by solid phase assay; in short: as §2
[10] = Inhibition of binding of biotinylated Erythrina crista-galli agglutinin to surface immobilized asialofetuin by solid phase assay relative to free lactose; in short: as §1
[11] = Inhibition of binding of biotinylated Viscum album agglutinin to surface immobilized asialofetuin by solid phase assay; in short: as §1
[12] = Inhibition of binding of biotinylated chicken galectin-8S to surface immobilized asialofetuin by solid phase assay relative to free lactose; set-up: species or system Gallus gallus; in short: as §1
Galectin-3 [13] = biological target: T1, Galectin-3; assay: Inhibition of binding of biotinylated truncated chicken galectin-3 to surface immobilized asialofetuin by solid phase assay relative to free lactose; in short: as §2
[14] = Inhibition of binding of biotinylated chicken galectin-2 to surface immobilized asialofetuin by solid phase assay relative to free lactose; set-up: species or system Gallus gallus; in short: as §1
Galectin-3 [15] = biological target: T1, Galectin-3; assay: Inhibition of binding of biotinylated chicken galectin-3 to surface immobilized asialofetuin by solid phase assay; in short: as §2
[16] = Inhibition of binding of biotinylated chicken galectin-1A to surface immobilized asialofetuin by solid phase assay relative to free lactose; set-up: species or system Gallus gallus; in short: as §1
[17] = biological target: T2, Beta-galactoside-binding lectin (Gallus gallus, UniProt P07583); assay: Inhibition of binding of biotinylated chicken galectin-1B to surface immobilized asialofetuin by solid phase assay relative to free lactose; in short: as §1
T2 sequence (P07583 whole entry): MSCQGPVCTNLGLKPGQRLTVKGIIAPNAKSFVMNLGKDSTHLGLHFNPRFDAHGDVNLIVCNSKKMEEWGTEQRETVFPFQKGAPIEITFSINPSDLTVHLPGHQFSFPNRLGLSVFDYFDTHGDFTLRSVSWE

[18] = Inhibition of binding of biotinylated chicken galectin-2 to surface immobilized asialofetuin by solid phase assay; set-up: species or system Gallus gallus; in short: as §1
[19] = biological target: T2, Beta-galactoside-binding lectin; assay: Inhibition of binding of biotinylated chicken galectin-1B to surface immobilized asialofetuin by solid phase assay; in short: as §1
[20] = Inhibition of binding of biotinylated chicken galectin-8N to surface immobilized asialofetuin by solid phase assay relative to free lactose; set-up: species or system Gallus gallus; in short: as §1
[21] = biological target: Galectin-3 (Gallus gallus) (UniProt A4GTP0); assay: (§3) Inhibition of binding of biotinylated truncated chicken galectin-3 to CHO cells at 2 mM by cytofluorometry; format: cell-based
In short: (§4)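 Labeled lectin, with or without inhibitor, was incubated with aliquots of cell suspensions from the same passage: human SW480 colon adenocarcinoma cells for Erythrina agglutinin, CHO cells for the galectins. Binding was quantified by cytofluorometry as % positive cells and mean fluorescence intensity. Readings were normalized between a lectin-only control (100%) and a no-lectin background (0%). Runs were done in triplicate across at least three independent series.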

CHO = assay: Inhibition of binding of biotinylated chicken galectin-8S to CHO cells at 1 mM by cytofluorometry; format: cell-based; details: Gallus gallus; in short: as §4
[22] = biological target: Galectin-3 (Gallus gallus) (UniProt A4GTP0); assay: (§5) Inhibition of binding of biotinylated chicken galectin-3 to CHO cells at 1 mM by cytofluorometry; format: cell-based; in short: as §4
SW480 = assay: Inhibition of binding of biotinylated Erythrina crista-galli agglutinin to SW480 cells at 0.2 mM by cytofluorometry; format: cell-based; in short: as §4
[23] = biological target: T3, Galectin-3 (Gallus gallus) (UniProt A4GTP0); assay: as §3; format: cell-based; in short: as §4; remark: listed apart in the source
T3 sequence (whole entry): T1 sequence (A4GTP0 whole entry)

[24] = biological target: T3, Galectin-3 (Gallus gallus); details: CHO, 0.25 mM
[25] = biological target: T3, Galectin-3 (Gallus gallus); assay: as §5; format: cell-based; in short: as §4; remark: listed apart in the source

Molecule	IC50 [1]	IC50 (Galectin-3 [2])	relative potency (Galectin-3 [3])	IC50 [4]	IC50 [5]	relative potency [6]	IC50 [7]	IC50 [8]	IC50 [9]	relative potency [10]	IC50 [11]	IC50 [12]	IC50 (Galectin-3 [13])	relative potency [14]	IC50 (Galectin-3 [15])	relative potency [16]	relative potency [17]	IC50 [18]	IC50 [19]	inhibition (SW480)	further results
C=CC[C@@H]1O[C@@H](C(=O)NCc2ccc(CNC(=O)[C@H]3O[C@H](CC=C)[C@H](OCc4ccccc4)[C@@H](OCc4ccccc4)[C@@H]3OCc3cn([C@@H]4O[C@H](CO)[C@@H](O[C@@H]5O[C@H](CO)[C@H](O)[C@H](O)[C@H]5O)[C@H](O)[C@H]4O)nn3)cc2)[C@H](OCc2cn([C@@H]3O[C@H](CO)[C@@H](O[C@@H]4O[C@H](CO)[C@H](O)[C@H](O)[C@H]4O)[C@H](O)[C@H]3O)nn2)[C@@H](OCc2ccccc2)[C@@H]1OCc1ccccc1	0.4 mM	5 mM	78.6	1.4 mM	3 mM	0.5	2.4 mM	2.1 mM	1.3 mM	0.8	1.3 mM	0.6 mM	0.9 mM	9.2	0.014 mM	0.5	8.7	0.65 mM	0.46 mM	–	relative potency [20]: 4
LACTOSE, ANHYDROUS [listing 1 of 2 here]	–	–	–	–	–	–	–	–	–	–	–	–	–	–	–	–	–	–	–	86%	inhibition [21]: 67%; inhibition (CHO): 39%; inhibition [22]: 75%
LACTOSE, ANHYDROUS [listing 2 of 2 here]	1.6 mM	–	–	0.5 mM	1.8 mM	–	5 mM	–	–	–	0.6 mM	–	–	–	–	–	–	6 mM	–	–	–

Second part, led by results:

IC50 [1]	IC50 (Galectin-3 [2])	relative potency (Galectin-3 [3])	IC50 [4]	IC50 [5]	relative potency [6]	IC50 [7]	IC50 [8]	IC50 [9]	relative potency [10]	IC50 [11]	IC50 [12]	IC50 (Galectin-3 [13])	relative potency [14]	IC50 (Galectin-3 [15])	relative potency [16]	relative potency [17]	IC50 [18]	IC50 [19]	Molecule	inhibition (SW480)	further results
0.5 mM	3.1 mM	15.7	0.22 mM	0.7 mM	4.6	1.8 mM	2.8 mM	0.6 mM	1.8	0.13 mM	2.6 mM	1.5 mM	5	0.07 mM	2.3	2.7	1.2 mM	1.5 mM	OC[C@H]1O[C@@H](O[C@H]2[C@H](O)[C@@H](O)[C@H](n3cc(-c4ccc(-c5cn([C@@H]6O[C@H](CO)[C@@H](O[C@@H]7O[C@H](CO)[C@H](O)[C@H](O)[C@H]7O)[C@H](O)[C@H]6O)nn5)cc4)nn3)O[C@@H]2CO)[C@H](O)[C@@H](O)[C@H]1O	85%	inhibition [23]: 44%; inhibition [24]: 39%; inhibition (CHO): 34%; relative potency [20]: 3.2
0.8 mM	4.2 mM	–	0.36 mM	2.5 mM	–	4.5 mM	–	1.2 mM	–	0.55 mM	0.7 mM	–	–	0.6 mM	–	–	1.4 mM	1.3 mM	O=C(/C=C/C(=O)N[C@@H]1O[C@H](CO)[C@@H](O[C@@H]2O[C@H](CO)[C@H](O)[C@H](O)[C@H]2O)[C@H](O)[C@H]1O)N[C@@H]1O[C@H](CO)[C@@H](O[C@@H]2O[C@H](CO)[C@H](O)[C@H](O)[C@H]2O)[C@H](O)[C@H]1O	89%	inhibition [23]: 47%; inhibition (CHO): 70%; inhibition [25]: 45%
0.3 mM	5.3 mM	13.8	1.6 mM	0.4 mM	2.5	0.6 mM	8.3 mM	0.8 mM	1.4	0.24 mM	4.5 mM	0.8 mM	8.6	0.08 mM	0.3	6.7	0.7 mM	0.6 mM	O=C1NCc2ccc(cc2)CNC(=O)[C@@H]2O[C@@H](C/C=C/C[C@H]3O[C@H]1[C@@H](OCc1cn([C@@H]4O[C@H](CO)[C@@H](O[C@@H]5O[C@H](CO)[C@H](O)[C@H](O)[C@H]5O)[C@H](O)[C@H]4O)nn1)[C@H](OCc1ccccc1)[C@H]3OCc1ccccc1)[C@@H](OCc1ccccc1)[C@H](OCc1ccccc1)[C@H]2OCc1cn([C@@H]2O[C@H](CO)[C@@H](O[C@@H]3O[C@H](CO)[C@H](O)[C@H](O)[C@H]3O)[C@H](O)[C@H]2O)nn1	88%	relative potency [20]: 5.3
